Reference: ChEMBL document CHEMBL5321226, “Structure-directed identification of pyridine-2-methylamine derivatives as MmpL3 inhibitors for use as antitubercular agents” (Eur J Med Chem, 2023)
≈ marks a conversion by molar mass, not a printed value.

Key:
Type in all cases: functional
Conditions in all cases: time 7-14 day
[1] = system: Mycobacterium tuberculosis; assay: Antimycobacterial activity against extensively drug resistant Mycobacterium tuberculosis TF274 assessed as bacterial growth inhibition incubated for 7 to 14 days by MABA assay
Summary of the method: (§1)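 Clinical M. tuberculosis isolates were tested in a microplate Alamar Blue assay (MABA), with isoniazid, rifampin, levofloxacin, ofloxacin and kanamycin as positive controls. The MIC is the lowest concentration giving at least a 90% reduction of the bacterial growth signal, averaged over three individual measurements.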

[2] = system: Mycobacterium tuberculosis; assay: Antimycobacterial activity against extensively drug resistant Mycobacterium tuberculosis R506 assessed as bacterial growth inhibition incubated for 7 to 14 days by MABA assay; summary of the method: as §1
[3] = system: Mycobacterium tuberculosis; assay: Antimycobacterial activity against N-cycloheptyl-4,6-dimethyl-1H-indole-2-carboxamide-resistant Mycobacterium tuberculosis IAR2 harboring MmpL3 S288T mutant assessed as bacterial growth inhibition incubated for 7 to 14 days by MABA assay
[4] = system: Mycobacterium tuberculosis; assay: Antimycobacterial activity against multidrug resistant Mycobacterium tuberculosis KZN494 assessed as bacterial growth inhibition incubated for 7 to 14 days by MABA assay; summary of the method: as §1
[5] = system: Mycobacterium tuberculosis; assay: Antimycobacterial activity against multidrug resistant Mycobacterium tuberculosis V2475 assessed as bacterial growth inhibition incubated for 7 to 14 days by MABA assay; summary of the method: as §1

Compound `C[C@H]1COc2c(N3CCN(C)CC3)c(F)cc3c(=O)c(C(=O)O)cn1c23` [LEVOFLOXACIN ANHYDROUS] has an MIC90 [1] of 1 µg/mL (≈ 2.77 µM) and an MIC90 [2] of 2 µg/mL (≈ 5.53 µM).
With `Cc1cc(C)c2cc(C(=O)NC3CCCCCC3)[nH]c2c1` the MIC90 [3] was 0.013 µg/mL (≈ 0.0457 µM).
For `CO[C@H]1/C=C/O[C@@]2(C)Oc3c(C)c(O)c4c(O)c(c(/C=N/N5CCN(C)CC5)c(O)c4c3C2=O)NC(=O)/C(C)=C\C=C\[C@H](C)[C@H](O)[C@@H](C)[C@@H](O)[C@@H](C)[C@H](OC(C)=O)[C@@H]1C` [RIFAMPIN], the MIC90 [1] was > 128 µg/mL, the MIC90 [4] was 128 µg/mL (≈ 156 µM) and the MIC90 [5] was 4 µg/mL (≈ 4.86 µM). The MIC90 [2] was > 128 µg/mL.
`c1ccc(-c2ccc(-c3ccnc(CN4CCC5(CCCC5)CC4)c3)cc2)cc1` was tested, and the MIC90 [1] was 0.004 µg/mL (≈ 0.0105 µM), the MIC90 [4] was 0.016 µg/mL (≈ 0.0418 µM) and the MIC90 [5] was 0.063 µg/mL (≈ 0.165 µM). The MIC90 [3] was 1 µg/mL (≈ 2.61 µM) and the MIC90 [2] was 0.031 µg/mL (≈ 0.081 µM).
In the case of `NC[C@H]1O[C@H](O[C@H]2[C@H](O)[C@@H](O[C@H]3O[C@H](CO)[C@@H](O)[C@H](N)[C@H]3O)[C@H](N)C[C@@H]2N)[C@H](O)[C@@H](O)[C@@H]1O` [KANAMYCIN], the MIC90 [1] is reported as > 128 µg/mL, the MIC90 [4] is reported as 2 µg/mL (≈ 4.13 µM) and the MIC90 [5] is reported as 2 µg/mL (≈ 4.13 µM). For the same compound, the MIC90 [2] was > 128 µg/mL.
In the case of `CC1COc2c(N3CCN(C)CC3)c(F)cc3c(=O)c(C(=O)O)cn1c23` (stereo not given) [OFLOXACIN], the MIC90 [1] is reported as 8 µg/mL (≈ 22.1 µM), the MIC90 [4] is reported as 0.5 µg/mL (≈ 1.38 µM) and the MIC90 [5] is reported as 0.5 µg/mL (≈ 1.38 µM). For the same compound, the MIC90 [2] was 4 µg/mL (≈ 11.1 µM).
Work on `NNC(=O)c1ccncc1` [ISONIAZID] yielded an MIC90 [1] of 8 µg/mL (≈ 58.3 µM), an MIC90 [4] of 16 µg/mL (≈ 117 µM) and an MIC90 [5] of 16 µg/mL (≈ 117 µM). The MIC90 [3] was 0.04 µg/mL (≈ 0.292 µM) and the MIC90 [2] was 8 µg/mL (≈ 58.3 µM).
